Results published in ChEMBL document CHEMBL4706750, “Design and Catalyzed Activation of Mycophenolic Acid Prodrugs” (ACS Med Chem Lett, 2021).
Activity calls are given as the source filed them. No cut-off for these calls is given here.

Key:
[1] = Stability of compound in PBS at pH 7.4 and 37 degree C measured by HPLC method; assay type: physicochemical; settings: buffer
Outline: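 Compound incubated at 37 °C in PBS (pH 7.4, 5% DMSO) with no catalyst. Remaining compound followed over time.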

[2] = Toxicity in human hepatocytes assessed by dehydrogenase activity measured after 48 hrs by CCK-8 assay; assay type: cell-based, Hepatocyte
Outline: (§1)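 Cells cultured with compound for 48 h, then dehydrogenase activity read by colorimetric CCK-8 assay. EC50 derived from the concentration series. Cells were primary human hepatocytes or the MIN6 pancreatic β-cell line, as the line states.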

[3] = target: Inosine-5'-monophosphate dehydrogenase 2 (Homo sapiens) (UniProt P12268); experiment: Inhibition of IMPDH2 (unknown origin) assessed by conversion of NAD+ to NADH preincubated for 30 mins followed by addition of inosine-5'- monophosphate substrate and NAD at 10 uM measured by plate reader method
Outline: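 IMPDH2 enzyme exposed to test compounds, then stimulated with inosine-5′-monophosphate and NAD+. NADH formation followed by absorbance at 340 nm. Single test concentration of 10 μM.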

[4] = Toxicity in mouse MIN6 cells assessed by dehydrogenase activity measured after 48 hrs by CCK-8 assay; assay type: cell-based; outline: as §1
[5] = Prodrug conversion in PBS buffer assessed as mycophenolic acid formation in presence of nitroreductase and NADH.; assay type: ADME
Outline: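 Prodrug incubated at 37 °C in PBS (pH 7.4, 5% DMSO) with nitroreductase conjugated to 30 μm amino-terminated polystyrene beads by reductive amination, plus NADH. Release of mycophenolic acid followed over time.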

Inosine-5'-monophosphate dehydrogenase 2 (Homo sapiens), sequence (P12268 2-514 limits assumed): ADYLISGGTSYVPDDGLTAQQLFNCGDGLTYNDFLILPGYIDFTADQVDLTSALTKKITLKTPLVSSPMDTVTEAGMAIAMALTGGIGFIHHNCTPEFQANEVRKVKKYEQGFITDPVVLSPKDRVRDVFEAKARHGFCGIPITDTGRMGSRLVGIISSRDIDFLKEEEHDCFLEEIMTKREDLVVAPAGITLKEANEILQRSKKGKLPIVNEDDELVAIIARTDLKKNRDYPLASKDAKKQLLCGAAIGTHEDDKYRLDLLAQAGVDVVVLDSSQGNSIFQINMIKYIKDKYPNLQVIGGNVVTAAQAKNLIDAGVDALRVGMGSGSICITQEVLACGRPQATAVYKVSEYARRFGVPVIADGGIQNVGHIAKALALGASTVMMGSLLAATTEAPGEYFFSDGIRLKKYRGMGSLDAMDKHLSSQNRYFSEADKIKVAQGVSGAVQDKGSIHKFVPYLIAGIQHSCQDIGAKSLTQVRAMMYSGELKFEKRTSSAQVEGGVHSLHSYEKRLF

Structure (SMILES) | Stabilty [1] | inhibition [3] | Drug metabolism [5] | EC50 at 48 h [2] [µM] | EC50 at 48 h [4] [µM]
C#CCOc1c(C/C=C(\C)CCC(=O)O)c(OC)c(C)c2c1C(=O)OC2 | Stable | inactive | – | 20.1 | –
C#CCOC(=O)CC/C(C)=C/Cc1c(OC)c(C)c2c(c1OCC#C)C(=O)OC2 | – | inactive | – | 6.7 | –
COc1c(C)c2c(c(O)c1C/C=C(\C)CCC(=O)O)C(=O)OC2 [MYCOPHENOLIC ACID] | – | Active | – | 5.9 | 0.6

Second part, led by results:

Stabilty [1] | inhibition [3] | Drug metabolism [5] | Structure (SMILES) | EC50 at 48 h [2] [µM] | EC50 at 48 h [4] [µM]
– | inactive | – | COc1c(C)c2c(c(OCc3ccc([N+](=O)[O-])cc3)c1C/C=C(\C)CCC(=O)OCc1ccc([N+](=O)[O-])cc1)C(=O)OC2 | 8.3 | –
Stable | inactive | Metabolite_Detected | COc1c(C)c2c(c(OCc3ccc([N+](=O)[O-])cc3)c1C/C=C(\C)CCC(=O)O)C(=O)OC2 | 14.4 | 24
